KCC2 mod: modulators of human KCC2 chloride dependent transport; AID 1456; 2.2% of 190,000 active; B-score of Tl+ flux slope (higher = more flux/activation; lower = inhibition) at 10 µM; KCC2 cells, thallium flux FluoZin-2 fluorescence;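 active = thallium flux slope and its plate-corrected score both differing from the plate sample mean at a set confidence after two filtering rounds, in either direction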;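 also: slope of fluorescence scaled to starting intensity during 10 to 20 s after thallium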
Diaph act CS: diaphorase activation or chemical reduction counter-screen; Diaphorase/resazurin coupled assay, resorufin fluorescence, 16 min; stronger effect = higher value; 1 = vehicle wells, 0 = NADH-free wells; AID 1229; activation factor at 20 µM; 0.005% of 190,000 active;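 active = diaphorase activity raised at least twofold by the compound at 20 µM; inactive = activation factor below 2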
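Test system: Clostridium kluyveri diaphorase, purified enzyme; input: enzyme 0.07 U/mL final; buffer or medium: 50 mM HEPES pH 7.4 with 4.542 mM MgCl2, 0.005% Tween 20; also added: 0.114 mM NADH and 0.1 mM resazurin, final amounts; schedule: 16 min enzyme reaction, ambient temperature; technique: fluorescence of resorufin, 544 nm excitation, 590 nm emission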
Diaphorase inh: counter-screen for diaphorase-based assays: diaphorase inhibitors and chemical oxidizers. AID 1217. 0.69% of 190,000 active. inhibition, % at 20 µM. diaphorase resazurin-to-resorufin fluorescence, NADH, 16 min; bacterial (C. kluyveri) enzyme, not human;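 active = primary screen inhibition at 20 µM above a set limit, cut at about 50% in these data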;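 also: plate controls were DMSO with full reaction for no effect and wells lacking NADH for full effect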
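Assay system – diaphorase enzyme from Clostridium kluyveri · Amount – diaphorase 0.14 U/mL (working solution) · Times – reaction incubation of 16 min at room temperature · Controls – No-NADH positive control and DMSO neutral control · Signal – resorufin fluorescence 544/590 nm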
ROMK mod: human ROMK K+ channel modulation, primary screen. 2% of 130,000 active. AID 1918. P48048. B-score at 10 µM. Tet-inducible ROMK, thallium flux fluorescence; actives lie on both sides;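 active = signal ratio slope over the read window, or its plate-corrected B-score, at least 3 SD from the plate mean, either direction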;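 also: B-score of the F/F0 ratio slope over 7 to 12 s after thallium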
WT yeast gro inh: growth inhibition of WT yeast, mitochondrial fusion screen. mitochondrial fusion phenotypic screen, WT strain. inhibition, % at 10 µM. 2.1% of 190,000 active. AID 1362; in the data active = inhibition above about 58%; tested in S. cerevisiae
Lmaj promast: reduces viability of Leishmania major promastigotes. resazurin fluorescence viability. inhibition, % at 10 µM. 9% of 200,000 active. AID 1063; in the data active = inhibition above about 50%;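 also: promastigotes grown with compound for 44 hours at 28 °C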
KCC2 sec1: KCC2 (human) modulation, secondary assay; shares compounds with KCC2 mod; HEK293-KCC2, thallium flux, FluoZin2 fluorescence; stronger effect = higher value; normalised thallium flux (F/F0 slope) at 10 µM; 15% of 3,700 active;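 active = thallium flux slope above the same plate's solvent-only control mean plus 3 SD; inconclusive = the two replicate wells disagree; inactive = no significant difference from solvent-only control wells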
KCC2 bumet counter: thallium flux persisting under bumetanide in KCC2 cells, counter-screen secondary assay | shares compounds with KCC2 mod | HEK293-KCC2 + bumetanide/ouabain, thallium flux FluoZin2; stronger effect = higher value | normalized thallium flux at 10 µM | 49% of 3,700 active | AID 1714;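 active = thallium entry rate above the same plate's blocked-transporter control wells by more than 3 SD; inconclusive = the two repeat wells disagree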;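 also: raw slope of fluorescence over initial fluorescence between 10 and 20 s after thallium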
KCC2 secondary2: confirmation of human KCC2 transport modulators | shares compounds with KCC2 mod | HEK293-KCC2, thallium flux FluoZin2 fluorescence; actives lie on both sides; F/F0 rise rate, 10–20 s post-thallium | normalized thallium flux at 10 µM | 23% of 3,700 active | AID 1715;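 active = thallium flux slope more than 3 SD above or below the plate's solvent-only control mean, mostly below; inconclusive = the two repeat wells disagreed; inactive = no significant shift from solvent-only controls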;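 also: raw slope with 0.1% DMSO as baseline and bumetanide as block control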
HEK293 Tl flux: parental HEK flux effect, counter-screen; shares compounds with KCC2 mod; HEK293 parental cells, thallium flux FluoZin2, ouabain; baseline-ratio fluorescence slope, 10–20 s after thallium; thallium flux rate (normalised fluorescence) at 10 µM; 46% of 3,700 active; AID 1716;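 active = thallium flux rate significantly above the same plate's solvent-only control wells, beyond their mean plus 3 SD; inconclusive = the two replicate wells gave conflicting results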
KCC2 ouabain: confirmation of human KCC2 modulators with ouabain; 48% of 3,700 active; HEK293-KCC2, thallium flux FluoZin2 fluorescence; bidirectional: low = inhibitor, high = activator; shares compounds with KCC2 mod; raw Tl+ flux slope (below DMSO = inhibition, above = activation) at 10 µM;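 active = thallium flux slope beyond 3 SD from same-plate DMSO control mean in most replicates, usually higher, sometimes lower; inconclusive = repeat tests gave conflicting results; inactive = no significant difference from controls in most replicates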;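 also: slope of initial-normalized fluorescence between seconds 10 and 20 after thallium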
HEK293 Tl flux2: parental HEK flux effect, counter-screen 2; shares compounds with KCC2 mod; HEK293 parental, thallium flux FluoZin-2 fluorescence slope; thallium flux slope at 10 µM; 33% of 3,700 active;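 active = thallium flux slope above the same plate's solvent-control mean plus 3 SD in both duplicate wells; inconclusive = duplicate wells that disagreed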;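 also: run without ouabain in cells lacking the KCC2 cotransporter; slope of fluorescence scaled to its starting value between 10 and 20 s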
An asterisk follows results filed as active; ? = inconclusive; nt = no result given. Most compounds without a hit are left out; they make up all but 12% or so of the library.

SMILES | KCC2 mod | Diaph act CS | Diaphorase inh | ROMK mod | WT yeast gro inh | Lmaj promast | KCC2 sec1 | KCC2 bumet counter | KCC2 secondary2 | HEK293 Tl flux | KCC2 ouabain | HEK293 Tl flux2
O=C(COC(=O)c1ccc([N+](=O)[O-])o1)Nc1cccc(S(=O)(=O)N2CCCCC2)c1 | 0.051 | 0.8 | 15 | -0.98 | 0 | -9 | nt | nt | nt | nt | nt | nt
COc1ccc(CCNC(=O)C2CC(c3ccccc3[N+](=O)[O-])=NO2)cc1 (stereo not given) | nt | 0.8 | 20 | nt | 16 | -1 | nt | nt | nt | nt | nt | nt
COc1cc(-c2nnc(CSc3nnc(Nc4ccc(C(C)C)cc4)s3)o2)cc(OC)c1OC | -4* | 0.9 | 10 | nt | 0 | 71* | 0.0067 | 0.0049 | 0.025* | 0.0077 | 0.016* | 0.011
Cc1cc(=O)[nH]c(SCC(=O)Nc2nc(-c3ccccc3)cs2)n1 | -7.1* | 0.9 | 6 | nt | -13 | -11 | 0.0079 | 0.0063 | 0.034 | 0.0038 | 0.015* | 0.011
Cc1ccc(C)c(N(C(=O)CCC(=O)Nc2cc(C)on2)C(C(=O)NC2CCCC2)c2ccco2)c1 (stereo not given) | -4.3* | 0.9 | 5 | nt | 9 | 90* | ? | 0.0043 | ? | 0.0067 | 0.015 | 0.009
COc1ccccc1NC(=O)CN1C(=O)NC(CC(C)C)C1=O (stereo not given) | -5* | 0.9 | 6 | nt | -2 | -1 | 0.011 | 0.0072 | 0.035 | 0.0041 | 0.02 | 0.011
Oc1ccc(N=Nc2ccc3c(c2)OCCO3)c2cccnc12 | 24* | 1 | 4 | 1.4 | 8 | 100* | 0.011 | 0.037* | 0.033 | 0.061* | 0.039* | 0.014*
O=C(NC(=S)Nc1ccc2c(c1)OCCO2)c1ccco1 | 100* | nt | nt | nt | nt | nt | 0.023* | 0.1* | 0.04 | 0.083* | 0.07* | 0.042*
Nc1nc(SCC(=O)Nc2ccc(Cl)cn2)n[nH]1 | 13* | 0.9 | 5 | 0.28 | -2 | -3 | 0.011 | 0.0061 | 0.031 | 0.0085 | 0.018 | 0.011
O=C(COC(=O)[C@H](Cc1ccccc1)NC(=O)c1cccs1)NC1CC1 | 0.36 | 1 | 2 | nt | -17 | -1 | nt | nt | nt | nt | nt | nt
CCCn1c(SCC#N)nc2c(c1=O)C1(CCCC1)Cc1ccccc1-2 | nt | 0.8 | 21 | -0.31 | 5 | 15 | nt | nt | nt | nt | nt | nt
Cc1onc(-c2ccccc2)c1C(=O)NNC(=S)NC(=O)/C=C/c1cccs1 | 6.7* | 0.8 | 17 | nt | -20 | -2 | 0.0067 | 0.027* | ? | 0.016* | 0.03* | 0.018*
Cc1ccc(C)c(C(=O)CSc2n[nH]c(-c3ccncc3)n2)c1 | nt | 0.8 | 16 | -0.02 | -14 | 10 | nt | nt | nt | nt | nt | nt
CCNC(=O)Cc1c(OC)ccc2cc(Br)ccc12 | -0.76 | 0.7 | 28 | 0.19 | 12 | 4 | nt | nt | nt | nt | nt | nt
CNC(=O)C(=O)Nc1nc(C23CC4CC(CC(C4)C2)C3)cs1 | 3.9* | 1 | 2 | -0.5 | -4 | 25 | 0.0072 | 0.012* | 0.028 | 0.013* | ? | 0.013*
Cc1cccc(NC(=S)NNc2ncc(C(F)(F)F)cc2Cl)c1 | 16* | 0.9 | 7 | 0.64 | 4 | -8 | 0.011 | 0.12* | 0.032 | 0.027* | 0.055* | 0.014*
COc1ccc(NC(=O)Cc2ccc(C)c(C)c2)cc1Cl | 0.39 | 0.9 | 6 | 0.38 | -5 | 6 | nt | nt | nt | nt | nt | nt

Bioassay records (PubChem)
